From ChEMBL document CHEMBL1144717, “1-(2-Carboxyindol-5-yloxy)propan-2-ones as inhibitors of human cytosolic phospholipase A2alpha: synthesis, biological activity, metabolic stability, and solubility” (Bioorg Med Chem, 2008)
Values after ≈ are worked out from the molar mass of the structure shown. Active and inactive are the calls of the source. The calls are words filed in the database; no cut-off is given here.

Experiments:
[1] = target: T1, Cytosolic phospholipase A2 (Homo sapiens, UniProt P47712); assay: Inhibition of human platelet cPLA2-alpha activity
T1 sequence (P47712 whole entry): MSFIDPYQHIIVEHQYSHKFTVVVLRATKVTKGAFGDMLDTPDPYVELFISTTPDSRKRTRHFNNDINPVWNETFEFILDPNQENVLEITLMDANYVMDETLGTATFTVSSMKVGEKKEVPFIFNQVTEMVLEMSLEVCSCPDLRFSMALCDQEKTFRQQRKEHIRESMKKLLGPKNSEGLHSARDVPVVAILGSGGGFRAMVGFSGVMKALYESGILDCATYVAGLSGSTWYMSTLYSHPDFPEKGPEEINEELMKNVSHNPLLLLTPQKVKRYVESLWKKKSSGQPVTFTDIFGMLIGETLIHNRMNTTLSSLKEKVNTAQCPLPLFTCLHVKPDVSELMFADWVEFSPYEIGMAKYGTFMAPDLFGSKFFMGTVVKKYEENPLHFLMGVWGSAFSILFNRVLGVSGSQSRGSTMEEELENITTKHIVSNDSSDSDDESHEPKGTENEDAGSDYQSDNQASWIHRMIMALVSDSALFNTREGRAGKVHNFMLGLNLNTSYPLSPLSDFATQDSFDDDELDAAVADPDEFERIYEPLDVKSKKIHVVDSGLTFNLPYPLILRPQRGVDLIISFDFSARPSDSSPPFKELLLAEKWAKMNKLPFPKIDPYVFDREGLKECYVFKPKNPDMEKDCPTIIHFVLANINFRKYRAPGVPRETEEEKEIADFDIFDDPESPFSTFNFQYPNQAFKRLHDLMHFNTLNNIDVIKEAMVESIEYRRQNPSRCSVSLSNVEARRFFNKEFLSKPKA
Summary of the method: (§1)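 cPLA₂α isolated from human platelets. Incubated 60 min. Arachidonic acid released, with and without compound, measured by RP-HPLC with UV 200 nm after SPE cleanup, using an internal standard. Values are means of at least two independent determinations.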

[2] = Metabolic stability in rat liver microsomes at 20 uM after 30 mins in presence of NADPH by reverse phased HPLC relative to control; format: ADME, Microsome; conditions: read-out: Stability
Summary of the method: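 Rat liver microsomes at 5.7 mg protein/mL in PBS (0.1 M, pH 7.4); compound final 20 µM from DMSO. Preincubated 5 min at 37 °C, then started with NADPH (12 mM) and MgCl₂ (5 mM) solution. Stopped after 30 min with acetonitrile. Parent ketone peak measured by RP-HPLC at 240 nm and compared with an NADPH-free incubation. Mean of at least two independent determinations.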

[3] = Solubility in sodium phosphate buffer at pH 7.4; format: physicochemical
Summary of the method: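 Supernatant diluted with acetonitrile and phosphoric acid, then quantified by RP-HPLC at 240 nm against a calibration curve. Mean ± SD, n = 3 (n = 2 for values <1 µg/mL).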

[4] = target: T1, Cytosolic phospholipase A2; assay: Inhibition of cPLA2-alpha in TPA-stimulated intact human platelets assessed as liberation of arachidonic acid after 60 mins
Summary of the method: (§2)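 Human platelets from buffy coat, washed in PBS/EDTA and resuspended in PBS (0.1 M, pH 7.4) at about 10⁸ cells/mL. Preincubated 5 min at 37 °C with ETYA (final 10 µM) and compound in DMSO, then CaCl₂ added for a further 5 min. Stimulated with TPA (final 2 µM) for 60 min at 37 °C. Released arachidonic acid quantified by SPE then RP-HPLC, UV 200 nm, against an internal standard.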

[5] = target: T2, Cytosolic phospholipase A2 (Homo sapiens) (UniProt P47712); assay: Inhibition of cPLA2-alpha in TPA-stimulated intact human platelets assessed as liberation of arachidonic acid at 10 um after 60 mins; summary of the method: as §2
T2 sequence (whole entry): T1 sequence (P47712 whole entry)

[6] = target: T2, Cytosolic phospholipase A2 (Homo sapiens); assay: Inhibition of human platelet cPLA2-alpha activity at 10 uM; summary of the method: as §1

Compound	IC50 [1] [µM]	remaining at 0.5 h, 20 µM [2] [%]	solubility [3] [µg/mL]	IC50 [4] [µM]	Activity [5]	Activity [6]	inhibition [6] [%]
CCCCCCCCc1ccc(OCC(=O)COc2ccc3c(c2)cc(C(=O)O)n3Cc2ccc(C(=O)O)cc2)cc1	1.5	15	13 (≈ 22.7 µM)	–	–	–	–
CCCCCCCCc1ccc(OCC(=O)COc2ccc3c(c2)cc(C(=O)O)n3CCCCCC(=O)O)cc1	0.6	< 5	17 (≈ 30.8 µM)	0.5	–	–	–
CCCCCCCCc1ccc(OCC(O)COc2ccc3c(c2)cc(C(=O)O)n3CC(=O)O)cc1 (stereo not given)	–	–	–	–	inactive	inactive	–
CCCCCCCCc1ccc(OCC(O)COc2ccc3c(c2)cc(C(=O)O)n3C)cc1 (stereo not given)	–	–	–	–	inactive	inactive	–
CCCCCCCCc1ccc(OCC(=O)COc2ccc3[nH]c(C(=O)O)cc3c2)cc1	3.3	< 5	8.4 (≈ 19.2 µM)	–	–	–	–
CCCCCCCCc1ccc(OCC(=O)COc2ccc3c(c2)cc(C(=O)O)n3CC(=O)O)cc1	0.3	18	8.1 (≈ 16.3 µM)	1.3	–	–	–
CCCCCCCCc1ccc(OCC(=O)COc2ccc3c(c2)cc(C(=O)O)n3C)cc1	1.2	< 5	< 1	0.6	–	–	–
CCCCCCCCc1ccc(OCC(=O)COc2ccc3c(c2)cc(C(=O)O)n3Cc2ccccc2)cc1	10	< 5	< 1	–	–	–	–
CCCCCCCCc1ccc(OCC(=O)COc2ccc3c(c2)cc(C(=O)O)n3CCCCCC)cc1	> 10	< 5	< 1	–	–	–	42
CCCCCCCCc1ccc(OCC(=O)COc2ccc3c(c2)cc(C(=O)O)n3CCN(C)C)cc1	> 10	9	46 (≈ 90.4 µM)	–	–	–	32
CCCCCCCCc1ccc(OCC(=O)COc2ccc3c(c2)cc(C(=O)O)n3CCC)cc1	2.1	< 5	< 1	–	–	–	–
CCCCCCCCc1ccc(OCC(=O)COc2ccc3c(c2)cc(C(=O)O)n3CCCC(=O)O)cc1	0.4	< 5	30 (≈ 57.3 µM)	0.3	–	–	–
